Ecoli WT expand: growth inhibitors of E. coli BW25113 wild type; 98,000 tested, 0.15% active; OD600 absorbance; growth inhibition, % at 100 µM;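 active = growth inhibition above about 50% at one test dose, limit read from the data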;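 also: growth measured after 20 h incubation at 37 °C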
Ecoli tolC: blocks growth of E. coli BW25113 tolC mutant; OD615; growth inhibition, % at 10 µM (by protocol); 65,000 tested, 2.2% active; AID 573;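 active = growth inhibition at or above a cutoff equal to the mean over every tested compound plus 3 SD, cut at about 60% in these data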;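 also: growth measured after 20 h incubation at 37 °C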
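Assay system: tolC-deleted E. coli BW25113. Medium: kanamycin-containing LB broth (50 µg/mL). Dosing: 10 µM final, single dose. Timing: bacterial growth with compound for 20 h at 37 °C. Detection: A615 absorbance measurement. Read-out basis: growth inhibition in percent.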
PostGolgi yeast: growth inhibition of a yeast mutant, post-Golgi transport screen. post-Golgi transport phenotypic cell assay. inhibition, % at 10 µM. 98,000 tested, 0.9% active. AID 739;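 also: yeast cells grown in 1536-well plates; yeast grown about 18 h at 30C before absorbance read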
PostGolgi ctrl: yeast control strain growth, post-Golgi counter-screen | efflux-deficient yeast background strain, growth absorbance A615, 16 h | inhibition, % at 10 µM | 98,000 tested, 5% active | AID 738
Pyk2 oligo antag: Pyk2 (human) oligomerization antagonism; Q14289; Q293 cells, Pyk2 FERM NanoBiT luminescence; active compounds read low; z-score (the deposit names both 25 µM and 10 µM); 99,000 tested, 0.83% active; AID 1347419;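 active = Z-score of -3 or lower, scaled per plate to the spread of control and sample wells; inactive = z-score above -3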;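 also: negative z-score means lost luminescence so less FERM oligomerization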
Target sequence (Q14289 whole entry, looked up): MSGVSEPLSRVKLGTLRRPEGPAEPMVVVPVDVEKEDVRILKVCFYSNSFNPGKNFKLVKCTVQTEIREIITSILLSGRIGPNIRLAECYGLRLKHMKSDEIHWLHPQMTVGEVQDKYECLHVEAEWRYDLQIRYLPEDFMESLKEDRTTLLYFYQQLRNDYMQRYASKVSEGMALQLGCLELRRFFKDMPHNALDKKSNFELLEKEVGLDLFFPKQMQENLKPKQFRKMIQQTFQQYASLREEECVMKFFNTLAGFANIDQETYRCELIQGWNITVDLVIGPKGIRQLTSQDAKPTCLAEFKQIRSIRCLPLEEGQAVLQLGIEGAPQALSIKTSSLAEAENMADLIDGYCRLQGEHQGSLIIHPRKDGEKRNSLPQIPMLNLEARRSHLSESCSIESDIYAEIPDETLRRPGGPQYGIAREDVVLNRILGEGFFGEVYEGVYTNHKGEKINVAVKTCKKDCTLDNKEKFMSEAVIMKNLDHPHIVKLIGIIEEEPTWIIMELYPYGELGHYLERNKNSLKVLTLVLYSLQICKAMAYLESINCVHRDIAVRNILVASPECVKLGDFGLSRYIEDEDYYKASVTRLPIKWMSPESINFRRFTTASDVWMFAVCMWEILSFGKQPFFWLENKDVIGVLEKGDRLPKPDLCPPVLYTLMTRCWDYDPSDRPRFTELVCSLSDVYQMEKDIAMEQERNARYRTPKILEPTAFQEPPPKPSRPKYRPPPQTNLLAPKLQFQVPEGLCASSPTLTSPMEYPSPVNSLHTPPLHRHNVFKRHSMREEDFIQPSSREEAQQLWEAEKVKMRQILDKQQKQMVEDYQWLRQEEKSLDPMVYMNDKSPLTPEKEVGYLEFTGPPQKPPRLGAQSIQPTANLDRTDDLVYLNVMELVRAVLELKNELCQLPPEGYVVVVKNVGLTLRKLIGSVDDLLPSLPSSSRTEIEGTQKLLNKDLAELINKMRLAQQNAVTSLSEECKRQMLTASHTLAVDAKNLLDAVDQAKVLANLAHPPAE
Cav3 T inh: human Cav3.2 channel inhibition, primary screen; O95180; Cav3.2-expressing cells, Fluo-4 calcium fluorescence FDSS; active compounds read low; B-score at 10 µM; 100,000 tested, 4% active;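 active = single-dose well whose peak fluorescence ratio is a statistical outlier from its plate by either plate-standardised score or position-corrected B-score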
Each line names hits and unclear results; the compound was inactive in the other large screens. Most compounds without a hit are left out; they make up all but 8.7% or so of the library. Rule as the data show it, unless noted: active = inhibition above about 30%; inactive = the rest.

N#CC1=C(N)Oc2c(oc(CO)cc2=O)C12C(=O)Nc1ccc(Cl)cc12 (configuration not stated)	none
O=C(CSc1nc2cccnc2n1Cc1ccccc1)NC1CCCCC1	none (no result: Ecoli WT expand, Ecoli tolC, PostGolgi yeast, PostGolgi ctrl)
CCCCn1nc(-c2ccccc2)c2nc3ccccc3nc21	Cav3 T inh -7.3 (no result: Ecoli tolC, Pyk2 oligo antag)
Nn1c(Nc2ccccc2)nc2sc3c(c2c1=O)CCC3	PostGolgi ctrl 31
CN(C)c1ccc(C(=O)OCC(=O)NCC2CCCO2)cc1 (configuration not stated)	none (no result: Ecoli tolC)
Cc1ccc(Cn2nnc3c(=O)n(CC(=O)c4ccccc4)cnc32)cc1	none (no result: Pyk2 oligo antag)
C#CCNc1nc(C)nc2c1nnn2Cc1ccccc1F	none
Cc1ccc(S(=O)(=O)C(C#N)c2nc3ccccc3nc2N2CCCC2)cc1 (configuration not stated)	none
CCCCOC(=O)n1c(=O)oc2cc(S(=O)(=O)N3CCCCC3)ccc21	Pyk2 oligo antag -3.1, Cav3 T inh -4.8
Fc1ccc(Cn2cnc3ccccc32)cc1	none (no result: Ecoli tolC)
CCOC(=O)C1=C(C)NC2=C(C(=O)CCC2)C1c1cccs1 (configuration not stated)	none (no result: Cav3 T inh)
CC(=O)Nc1ccc(OCC(O)Cn2c3ccccc3c3ccccc32)cc1 (configuration not stated)	none (no result: Ecoli WT expand, Ecoli tolC, PostGolgi yeast, PostGolgi ctrl, Cav3 T inh)
Cc1ccc(C)c(NC(=S)NNC(=O)c2csc(C(C)C)c2)c1	none (no result: Ecoli WT expand, Ecoli tolC, PostGolgi yeast, PostGolgi ctrl)
O=C(NCCCn1ccnc1)c1cn(Cc2ccc(F)cc2)nn1	none
COc1ccccc1NC(=O)CN1CCC(C(=O)c2ccc(F)cc2)CC1	PostGolgi ctrl 32 (no result: Ecoli tolC)
Cc1ccccc1NC(=O)c1ccc(CN2CCC(Cc3ccccc3)CC2)cc1	Cav3 T inh -7.1 (no result: Ecoli tolC)
COc1ccc(NC(=O)C2CCCN(c3c4c(nc5ncnn35)CCC4)C2)cc1OC (configuration not stated)	Cav3 T inh 3.32
COc1ccc(C2/C=C\CN(Cc3ccco3)CC(=O)N2Cc2ccc(F)cc2)cc1 (configuration not stated)	none (no result: Ecoli WT expand, Ecoli tolC, PostGolgi yeast, PostGolgi ctrl, Pyk2 oligo antag)
COC(=O)c1ccccc1NC(=O)c1cnn2c(C(F)F)cc(C3CC3)nc12	PostGolgi ctrl 42.9, Pyk2 oligo antag -3.62
COc1cc(OC)c(S(=O)(=O)N2CCCCC2)cc1S(=O)(=O)N1CCCCC1	none
CCCCn1nc(NC(=O)c2cccs2)c2cc3cc(OC)ccc3nc21	Ecoli tolC 63, Pyk2 oligo antag -3, Cav3 T inh -4.8
CCOC(=O)c1sc2c(c1C)C(c1cccs1)C1=C(CCCC1=O)N2 (configuration not stated)	Ecoli tolC 80
Cc1cc(C)n(-c2cc(N3CCOCC3)nc(-c3ccccc3)n2)n1	PostGolgi ctrl 42
COc1ccc(N2C(=O)[C@@H]3Cc4ccccc4CN3C2=O)cc1	none
Cc1cc(C)n(C(=O)c2ccc(NC(=O)C3COc4ccccc4O3)cc2)n1 (configuration not stated)	PostGolgi ctrl 33
CCOC(=O)Nc1sc2nc(C)cc(C)c2c1-n1cccc1	PostGolgi ctrl 41 (no result: Ecoli tolC)
CCN(CC)S(=O)(=O)c1cccc2nsnc12	PostGolgi ctrl 48.8
O=C(Nc1ccc(Oc2cccnc2)cc1)c1ccccc1F	none (no result: Ecoli tolC)
O=C(CSc1nc2ccccc2[nH]1)Nc1c(F)cccc1F	none (no result: Ecoli tolC)
CC(C)N(C(=O)COc1ccc(Br)cc1Cl)C(C)C	Cav3 T inh -5.5
O=C1C(C=NCc2ccncc2)=C(O)c2ccccc21	none (no result: Ecoli tolC)
Oc1ccc(Cl)cc1/C=N/c1nccs1	Cav3 T inh -3.4
CCCC(=O)NC(Nc1cccc(C(F)(F)F)c1)C(Cl)(Cl)Cl (configuration not stated)	Cav3 T inh -5 (no result: Ecoli tolC)
C[N+]12CCCCC1C(COC(=O)c1ccc3c(c1)OCO3)CCC2 (configuration not stated)	none (no result: Ecoli tolC, Cav3 T inh)
Cc1sc(NC(=O)CSc2nnc(-c3ccccc3)o2)c(C#N)c1C	PostGolgi ctrl 45.6
CN1CCN(CC(=O)Nc2nc(-c3ccccc3)cs2)CC1	none (no result: Cav3 T inh)
O=C(NCc1ccc2c(c1)OCO2)c1ccc(COc2cccc(Cl)c2)o1	Ecoli tolC 79, PostGolgi ctrl 60 (no result: Cav3 T inh)
CC(C)(C)c1ccc(OCC(=O)NCc2ccco2)c(Br)c1	Ecoli tolC 100.0
O=C(CSc1nc2cc3ccccc3cc2[nH]1)Nc1ccc(F)cc1	PostGolgi ctrl 55 (no result: Ecoli tolC)
CCOC(=O)c1cn[nH]c1N	none
CC(=O)C1C(c2ccccc2OC(F)F)NC(=O)NC1(O)C(F)(F)F (configuration not stated)	none (no result: Pyk2 oligo antag, Cav3 T inh)
Cc1onc(-c2c(F)cccc2Cl)c1C(=O)Nc1sc2c(c1C(N)=O)CCC2	PostGolgi ctrl 32.9 (no result: Ecoli tolC)
CCNC(=S)NNC(=O)c1cc(C2CC2)nc2ccccc12	none (no result: Ecoli tolC, Cav3 T inh)
CCOc1cc(C(=O)OCC(=O)NCc2ccco2)cc(OCC)c1OCC	none
O=C1CCCC2=C1C1(CCCCC1)N=C(Nc1nc3ccccc3s1)N2	PostGolgi ctrl 33
N#CCCn1cnc2c(=S)nc[nH]c21	none
CCCCOC(=O)Nc1ccc(C(=O)OCCC)cc1	Ecoli tolC 67.3
O=C(O)c1ccc2cccc(Cl)c2c1O	none (no result: Cav3 T inh)
Cc1[nH]c2ccccc2c1C1C(c2ccccc2)=NN=C(C(C)C)N1O (configuration not stated)	Pyk2 oligo antag -3.6, Cav3 T inh -5.4 (no result: Ecoli WT expand, Ecoli tolC, PostGolgi yeast, PostGolgi ctrl)
CC(=O)Nc1ccc(OCC(O)Cn2c3ccccc3c3ccccc32)c(C)c1 (configuration not stated)	PostGolgi ctrl 46.1 (no result: Ecoli tolC)
CCCN(CCC)S(=O)(=O)c1ccc(C(=O)Nc2nnc(-c3cccc(OC)c3)o2)cc1	Ecoli tolC 100 (no result: Ecoli WT expand, PostGolgi yeast, PostGolgi ctrl, Pyk2 oligo antag, Cav3 T inh)
CCC1(C)Cc2c(sc3c2c(=O)n(C)c2nnc(SCC(=O)c4ccc(Cl)cc4)n32)CO1 (configuration not stated)	none (no result: Ecoli WT expand, PostGolgi yeast, PostGolgi ctrl, Pyk2 oligo antag, Cav3 T inh)
Cc1ccc(NC(=O)c2ccc3ccccc3n2)nc1	PostGolgi ctrl 34
Cn1c(CNC(=O)Nc2ccccc2Cl)nnc1SCc1ccccc1	none
CS(=O)(=O)c1sc2nc(-c3cccs3)cc(-c3ccccc3)c2c1N	none
O=C(NC1CCCc2ccccc21)C1CCN(c2c3c(nc4ncnn24)CCC3)CC1 (configuration not stated)	none
CC/C(=C\C1CCCCC1)C(NP(=O)(c1ccccc1)c1ccccc1)c1ccccc1 (configuration not stated)	none (no result: Ecoli WT expand, Ecoli tolC, PostGolgi yeast, PostGolgi ctrl, Pyk2 oligo antag)
COc1cccc(-c2nc(NCC3CCCO3)c3ccccc3n2)c1O (configuration not stated)	PostGolgi ctrl 43.1
CCN(C(=O)c1coc(=O)c2ccccc12)c1cc(OC)ccc1OC	PostGolgi ctrl 37.6
CCN1/C(=C/c2ccc3cccc(C)c3[n+]2CC)Sc2ccccc21	Ecoli WT expand 72.0, PostGolgi ctrl 98.3, Cav3 T inh -3.87 (no result: Ecoli tolC)

Screening data from PubChem BioAssay.
